Source: ChEMBL document CHEMBL1132488, “On the bioactive conformation of NAN-190 (1) and MP3022 (2), 5-HT(1A) receptor antagonists” (J Med Chem, 1999)

Assays:
[1] = biological target: T1, 5-hydroxytryptamine receptor 1A (Rattus norvegicus, UniProt P19327); assay: Ability to displace [3H]8-OH-DPAT from 5-hydroxytryptamine 1A receptor
T1 sequence (P19327 whole entry): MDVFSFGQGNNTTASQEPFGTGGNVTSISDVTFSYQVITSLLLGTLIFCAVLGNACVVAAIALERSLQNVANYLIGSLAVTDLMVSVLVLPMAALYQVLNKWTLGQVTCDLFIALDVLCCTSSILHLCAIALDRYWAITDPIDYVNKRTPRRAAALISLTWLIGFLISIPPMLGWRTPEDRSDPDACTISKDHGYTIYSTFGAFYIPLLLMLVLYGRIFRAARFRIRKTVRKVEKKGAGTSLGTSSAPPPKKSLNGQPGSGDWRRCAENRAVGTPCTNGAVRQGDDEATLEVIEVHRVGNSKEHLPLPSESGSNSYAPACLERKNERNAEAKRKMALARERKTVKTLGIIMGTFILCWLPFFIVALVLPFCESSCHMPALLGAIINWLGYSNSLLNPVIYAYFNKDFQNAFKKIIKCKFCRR
In short: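 Rat hippocampal membranes, [3H]8-OH-DPAT radioligand. Ki from at least three competition experiments, each with 10–14 drug concentrations run in triplicate. Ki calculated with the Cheng–Prusoff equation.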

Rattus norvegicus [2] = species on record: Rattus norvegicus; assay: Dose Inducing behavioral syndrome(FT: forepaw treading) by the compound in reserpine pretreated rats.; assay type: functional
In short: (§1)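 Male Wistar rats (260–300 g), groups of 6, given reserpine 1 mg/kg sc 18 h before test. Compounds given ip as 1% Tween 80 suspension. FBP and FT rated 0–3 in 45-s sessions every 3 min, starting 3 min after dosing. Score summed over 5 periods (max 15 per symptom). Mean ± SEM; Newman–Keuls test.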

Rattus norvegicus [3] = species on record: Rattus norvegicus; assay: Dose Inducing behavioral syndrome(FBP: flat body posture) by the compound in reserpine pretreated rats; assay type: functional; in short: as §1
Rattus norvegicus [4] = species on record: Rattus norvegicus; assay: Effective dose of the required to inhibit symptoms produced by 8-OH-DPAT; assay type: functional
In short: (§2)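 Reserpinized male Wistar rats (reserpine 1 mg/kg sc, 18 h before), groups of 6. Compound given ip in 1% Tween 80 60 min before 8-OH-DPAT 5 mg/kg sc. FBP/FT rated 0–3 at 3, 6, 9, 12 and 15 min after agonist, summed (max 15). Mean ± SEM; Newman–Keuls test; ED50 with range.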

Rattus norvegicus [5] = species on record: Rattus norvegicus; assay: Effect on 8-OH-DAPT- induced behavioral syndrome(FT: forepaw treading) by the compound in reserpine pretreated rats at a dose of 16; FT mean score; assay type: functional; in short: as §2
Rattus norvegicus [6] = species on record: Rattus norvegicus; assay: Effect on 8-OH-DAPT- induced behavioral syndrome(FT: forepaw treading) by the compound in reserpine pretreated rats at a dose of 4; FT mean score; assay type: functional; in short: as §2
Rattus norvegicus [7] = species on record: Rattus norvegicus; assay: Effect on 8-OH-DAPT- induced behavioral syndrome(FBP: flat body posture) by the compound in reserpine pretreated rats at a dose of 16; FBP mean score; assay type: functional; in short: as §2
Rattus norvegicus [8] = species on record: Rattus norvegicus; assay: Effect on 8-OH-DAPT- induced behavioral syndrome(FBP: flat body posture) by the compound in reserpine pretreated rats at a dose of 4; FBP mean score; assay type: functional; in short: as §2
Rattus norvegicus [9] = species on record: Rattus norvegicus; assay: Effect on 8-OH-DAPT- induced behavioral syndrome(FT: forepaw treading) by the compound in reserpine pretreated rats at a dose of 8; FT mean score; assay type: functional; in short: as §2
Rattus norvegicus [10] = species on record: Rattus norvegicus; assay: Induction of behavioral syndrome(FT: forepaw treading) by the compound in reserpine pretreated rats at a dose of 16; FT mean score; assay type: functional
In short: (§3)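 Male Wistar rats (260–300 g) were given reserpine 1 mg/kg sc in saline 18 h before testing. Test compound was then given alone ip as a 1% Tween 80 suspension (2 mL/kg). FBP and FT were each scored 0–3 and summed (maximum 15). n=6 per group; mean ± SEM; Newman–Keuls test.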

Rattus norvegicus [11] = species on record: Rattus norvegicus; assay: Induction of behavioral syndrome(FT: forepaw treading) by the compound in reserpine pretreated rats at a dose of 4; FT mean score; assay type: functional; in short: as §3
Rattus norvegicus [12] = species on record: Rattus norvegicus; assay: Induction of behavioral syndrome(FT: forepaw treading) by the compound in reserpine pretreated rats at a dose of 8; FT mean score; assay type: functional; in short: as §3
Rattus norvegicus [13] = species on record: Rattus norvegicus; assay: Effect on 8-OH-DAPT- induced behavioral syndrome(FBP: flat body posture) by the compound in reserpine pretreated rats at a dose of 8; FBP mean score; assay type: functional; in short: as §2
Rattus norvegicus [14] = species on record: Rattus norvegicus; assay: Induction of behavioral syndrome(FBP: flat body posture) by the compound in reserpine pretreated rats at a dose of 16; FBP mean score; assay type: functional; in short: as §1
Rattus norvegicus [15] = species on record: Rattus norvegicus; assay: Induction of behavioral syndrome(FBP: flat body posture) by the compound in reserpine pretreated rats at a dose of 4; FBP mean score; assay type: functional; in short: as §3
Rattus norvegicus [16] = species on record: Rattus norvegicus; assay: Induction of behavioral syndrome(FBP: flat body posture) by the compound in reserpine pretreated rats at a dose of 8; FBP mean score; assay type: functional; in short: as §3
Rattus norvegicus [17] = assay: Effect on 8-OH-DPAT-Induced LLR(lower lip retraction) in rats at a dose of 16 mg/kg; LLR score; assay type: functional
In short: (§4)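 Male Wistar rats, groups of 6. Compound given ip in 1% Tween 80 45 min before 8-OH-DPAT 1 mg/kg sc. Lower incisor visibility scored 0/0.5/1 at 15, 30 and 45 min after agonist, summed (max 3). Mean ± SEM; Newman–Keuls test; ED50 with range.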

Rattus norvegicus [18] = assay: Effect on 8-OH-DPAT-Induced LLR(lower lip retraction) in rats at a dose of 8 mg/kg; LLR score; assay type: functional; in short: as §4
Rattus norvegicus [19] = assay: Induction of LLR(lower lip retraction) by the compound in rats at a dose of 16 mg/kg; LLR score; assay type: functional
In short: (§5)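 Male Wistar rats, groups of 6, given compound alone ip as 1% Tween 80 suspension. Lower incisor visibility scored 0/0.5/1 at 15, 30 and 45 min after dosing, summed (max 3 per rat). Mean ± SEM versus vehicle, Newman–Keuls test; ED50 with range.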

Rattus norvegicus [20] = assay: Induction of LLR(lower lip retraction) by the compound in rats at a dose of 4 mg/kg; LLR score; assay type: functional; in short: as §5
Rattus norvegicus [21] = assay: Induction of LLR(lower lip retraction) by the compound in rats at a dose of 8 mg/kg; LLR score; assay type: functional; in short: as §5
Rattus norvegicus [22] = assay: Effect on 8-OH-DPAT-Induced LLR(lower lip retraction) in rats at a dose of 4 mg/kg; LLR score; assay type: functional; in short: as §4

Q: Which Ki [1] does the source give for `O=C1[C@H]2CCCC[C@H]2C(=O)N1C1CCC(N2CCc3ccccc3C2)CC1` (some centres not stated) here?
A: The Ki was 1600 nM.

Q: What does the source list for `COc1ccccc1N1CCN(CCCn2nnc3ccccc32)CC1`?
A: ED50 (Rattus norvegicus [2]): 5.2 mg/kg; ED50 (Rattus norvegicus [3]): 10.5 mg/kg; ED50 (Rattus norvegicus [4]): 6.5 mg/kg; FT mean score (Rattus norvegicus [5]): 2.6; FT mean score (Rattus norvegicus [6]): 5.8; FBP mean score (Rattus norvegicus [7]): 6.1; FBP mean score (Rattus norvegicus [8]): 11.5; FT mean score (Rattus norvegicus [9]): 3.7; FT mean score (Rattus norvegicus [10]): 0.1; FT mean score (Rattus norvegicus [11]): 0.2; FT mean score (Rattus norvegicus [12]): 0.2; FBP mean score (Rattus norvegicus [13]): 8; FBP mean score (Rattus norvegicus [14]): 0.1; FBP mean score (Rattus norvegicus [15]): 0.2; FBP mean score (Rattus norvegicus [16]): 0.2; LLR score (Rattus norvegicus [17]): 0.9; LLR score (Rattus norvegicus [18]): 0.7; LLR score (Rattus norvegicus [19]): 0.6; LLR score (Rattus norvegicus [20]): 0; LLR score (Rattus norvegicus [21]): 0.1; LLR score (Rattus norvegicus [22]): 1.1
